ChEMBL document CHEMBL6078712, “Triterpenoid phthalimides as selective anti-cancer agents targeting mitochondrial apoptosis” (Eur J Med Chem, 2025)
Calls of active or inactive are those of the source. The calls are words filed in the database; no cut-off is given here.

Legend:
CCRF-CEM [1] = test: Cytotoxicity against human CCRF-CEM cells assessed as inhibition of cell growth incubated for 72 hrs by MTS assay; format: functional, cell-based
Summary of the method: (§1)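 MTS assay on eight human cancer lines and two non-tumour fibroblast lines. IC50 is the concentration that inhibits cell growth by 50 %. SD typically up to 15 % of the mean.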

CEM-DNR = test: Cytotoxicity against human CEM-DNR cells assessed as inhibition of cell growth incubated for 72 hrs by MTS assay; format: functional, cell-based; summary of the method: as §1
HCT-116 = test: Cytotoxicity against human HCT-116 cells assessed as inhibition of cell growth incubated for 72 hrs by MTS assay; format: functional, cell-based; settings: HCT-116, 72 h; summary of the method: as §1
HCT 116 TP53(-/-) = test: Cytotoxicity against human HCT116-p53-null cells assessed as inhibition of cell growth incubated for 72 hrs by MTS assay; format: functional, cell-based; summary of the method: as §1
K562 = test: Cytotoxicity against human K562 cells assessed as inhibition of cell growth incubated for 72 hrs by MTS assay; format: functional, cell-based; settings: K562, 72 h; summary of the method: as §1
[2] = Cytotoxicity against human K562-Tax cells assessed as inhibition of cell growth incubated for 72 hrs by MTS assay; format: functional, cell-based; summary of the method: as §1
A549 = test: Cytotoxicity against human A549 cells assessed as inhibition of cell growth incubated for 72 hrs by MTS assay; format: functional, cell-based; settings: A549, 72 h; summary of the method: as §1
U2OS = test: Cytotoxicity against human U2OS cells assessed as inhibition of cell growth incubated for 72 hrs by MTS assay; format: functional, cell-based; summary of the method: as §1
[3] = Cytotoxicity against human BJ cells assessed as inhibition of cell growth incubated for 72 hrs by MTS assay; format: toxicity, cell-based; summary of the method: as §1
[4] = Cytotoxicity against human MRC5 cells assessed as inhibition of cell growth incubated for 72 hrs by MTS assay; format: toxicity, cell-based; summary of the method: as §1
[5] = Stability in human plasma assessed as compound remaining at 2 uM incubated for 15 mins by RF-MS analysis; format: ADME, cell-free; settings: read-out: Stability
Summary of the method: (§2)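 Human plasma stability, plasma protein binding and liver microsome stability, each run in triplicate. Error deviations below 10 %.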

[6] = Stability in human plasma assessed as compound remaining at 2 uM incubated for 30 mins by RF-MS analysis; format: ADME, cell-free; settings: read-out: Stability; summary of the method: as §2
[7] = Stability in human plasma assessed as compound remaining at 2 uM incubated for 60 mins by RF-MS analysis; format: ADME, cell-free; settings: read-out: Stability; summary of the method: as §2
[8] = Stability in human plasma assessed as compound remaining at 2 uM incubated for 120 mins by RF-MS analysis; format: ADME, cell-free; settings: read-out: Stability; summary of the method: as §2
[9] = Plasma protein binding in human assessed as fraction bound at 10 uM incubated for 4 hrs by rapid equilibrium dialysis based RF-MS analysis; format: ADME, cell-free; settings: read-out: PPB (converted); summary of the method: as §2
[10] = Metabolic stability in human liver microsomes assessed as parent compound remaining at 2 uM incubated for 15 mins in presence of NADPH by RF-MS analysis; format: ADME, Microsome; settings: read-out: Stability; summary of the method: as §2
[11] = Metabolic stability in human liver microsomes assessed as parent compound remaining at 2 uM incubated for 30 mins in presence of NADPH by RF-MS analysis; format: ADME, Microsome; settings: read-out: Stability; summary of the method: as §2
[12] = Metabolic stability in human liver microsomes assessed as parent compound remaining at 2 uM incubated for 60 mins in presence of NADPH by RF-MS analysis; format: ADME, Microsome; settings: read-out: Stability; summary of the method: as §2
CCRF-CEM [13] = test: Induction of apoptosis in human CCRF-CEM cells assessed as viable cells at 1 times IC50 incubated for 24 hrs by Annexin V-FITC and PI staining based flow cytometric analysis (reference value: 97.4 %); format: functional
Summary of the method: (§3)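 Washed in Ca2+-containing binding buffer, then stained 15 min at room temperature in the dark with Annexin V-FITC and propidium iodide (PI at half the kit-recommended level). Read at once by flow cytometry with a 488 nm laser, ≥10,000 cells. Debris excluded; quadrants viable, early apoptotic, late apoptotic/necrotic, necrotic. Three independent experiments.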

CCRF-CEM [14] = test: Induction of apoptosis in human CCRF-CEM cells assessed as early apoptotic cells at 1 times IC50 incubated for 24 hrs by Annexin V-FITC and PI staining based flow cytometric analysis (reference value: 2.1 %); format: functional; summary of the method: as §3
CCRF-CEM [15] = test: Induction of apoptosis in human CCRF-CEM cells assessed as late apoptotic cells at 1 times IC50 incubated for 24 hrs by Annexin V-FITC and PI staining based flow cytometric analysis (reference value: 0.4 %); format: functional; summary of the method: as §3
CCRF-CEM [16] = test: Induction of apoptosis in human CCRF-CEM cells assessed as necrotic cells at 1 times IC50 incubated for 24 hrs by Annexin V-FITC and PI staining based flow cytometric analysis (reference value: 0.4 %); format: functional; summary of the method: as §3
CCRF-CEM [17] = test: Induction of apoptosis in human CCRF-CEM cells assessed as viable cells at 5 times IC50 incubated for 24 hrs by Annexin V-FITC and PI staining based flow cytometric analysis (reference value: 97.4 %); format: functional; summary of the method: as §3
CCRF-CEM [18] = test: Induction of apoptosis in human CCRF-CEM cells assessed as early apoptotic cells at 5 times IC50 incubated for 24 hrs by Annexin V-FITC and PI staining based flow cytometric analysis (reference value: 2.1 %); format: functional; summary of the method: as §3
CCRF-CEM [19] = test: Induction of apoptosis in human CCRF-CEM cells assessed as late apoptotic cells at 5 times IC50 incubated for 24 hrs by Annexin V-FITC and PI staining based flow cytometric analysis (reference value: 0.4 %); format: functional; summary of the method: as §3
CCRF-CEM [20] = test: Induction of apoptosis in human CCRF-CEM cells assessed as necrotic cells at 5 times IC50 incubated for 24 hrs by Annexin V-FITC and PI staining based flow cytometric analysis (reference value: 0.4 %); format: functional; summary of the method: as §3
Mitochondrial membrane = test: Induction of mitochondrial membrane potential depolarization in human CCRF-CEM cells assessed as fold increase in fluorescence intensity incubated for 24 hrs by JC-1 staining based flow cytometry; format: cell membranes
CCRF-CEM [21] = test: Inhibition of DNA synthesis in human CCRF-CEM cells at 1 times IC50 incubated for 24 hrs by BrdU incorporation based flow cytometry; format: functional
Summary of the method: (§4)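 Fixed in ice-cold 70 % ethanol, DNA denatured in 2 M HCl for 30 min, neutralised with borax. Stained with anti-BrdU plus FITC secondary, then PI/RNase A for 1 h. Flow cytometry; % BrdU-positive cells.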

CCRF-CEM [22] = test: Inhibition of DNA synthesis in human CCRF-CEM cells at 5 times IC50 incubated for 24 hrs by BrdU incorporation based flow cytometry; format: functional; summary of the method: as §4
CCRF-CEM [23] = test: Inhibition of RNA synthesis in human CCRF-CEM cells at 1 times IC50 incubated for 24 hrs by BrU incorporation based flow cytometry; format: functional
Summary of the method: (§5)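 Fixed in 1 % paraformaldehyde/0.05 % NP-40 (15 min at room temperature, then 4 °C overnight). Stained with cross-reacting anti-BrdU plus FITC secondary (45 min each), then PI/RNase A. Flow cytometry; % BrU-positive cells.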

CCRF-CEM [24] = test: Inhibition of RNA synthesis in human CCRF-CEM cells at 5 times IC50 incubated for 24 hrs by BrU incorporation based flow cytometry; format: functional; summary of the method: as §5
CCRF-CEM [25] = test: Induction of cell cycle arrest in human CCRF-CEM cells assessed as downregulation of Cyclin A expression at 5 times IC50 incubated for 24 hrs by Western blotting analysis; format: functional, cell-based
Summary of the method: (§6)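 30 µg protein per lane on SDS-PAGE, transferred to nitrocellulose, blocked in 5 % BSA/TBS-Tween. Primary antibodies overnight at 4 °C (Akt, P-Akt Ser473, STAT-3, caspase-3, PARP, cyclin D, cyclin A, Bcl-xL, Bak, Bid, Bim), then HRP secondary and ECL detection. GAPDH as loading control.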

CCRF-CEM [26] = test: Induction of apoptosis in human CCRF-CEM cells assessed as upregulation of BID expression at 1 to 5 times IC50 incubated for 24 hrs by Western blotting analysis; format: functional, cell-based; summary of the method: as §6
CCRF-CEM [27] = test: Induction of apoptosis in human CCRF-CEM cells assessed as upregulation of BIM expression at 1 to 5 times IC50 incubated for 24 hrs by Western blotting analysis; format: functional, cell-based; summary of the method: as §6
CCRF-CEM [28] = test: Induction of apoptosis in human CCRF-CEM cells assessed as downregulation of BCL-XL expression at 5 times IC50 incubated for 24 hrs by Western blotting analysis; format: functional, cell-based; summary of the method: as §6

remaining at 0.25 h, 2 µM [5]: 96%
remaining at 0.5 h, 2 µM [6]: 95%
remaining at 1 h, 2 µM [7]: 100%
remaining at 2 h, 2 µM [8]: 89%
fraction unbound at 4 h, 10 µM [9]: 0.231
remaining at 0.25 h, 2 µM [10]: 92%
remaining at 0.5 h, 2 µM [11]: 87%
remaining at 1 h, 2 µM [12]: 79%
Activity (Mitochondrial membrane): Dose-dependent-effect
Compound: CC1(C)[C@@H](O)CC[C@]2(C)[C@H]3CC[C@@H]4[C@H]5[C@H](c6cc7c(c(-c8ccccc8)c6)C(=O)N(c6ccccc6)C7=O)CC[C@]5(C(=O)O)CC[C@@]4(C)[C@]3(C)CC[C@@H]12
IC50 (CCRF-CEM [1]): 5.18 µM
IC50 (CEM-DNR): 20 µM
IC50 (HCT-116): 29.4 µM
IC50 (HCT 116 TP53(-/-)): > 50 µM
IC50 (K562): > 50 µM
IC50 [2]: 23.1 µM
IC50 (A549): > 50 µM
IC50 (U2OS): 25.9 µM
IC50 at 72 h [3]: > 50 µM
IC50 at 72 h [4]: > 50 µM
Activity (CCRF-CEM [13]): 90.7%
Activity (CCRF-CEM [14]): 5.4%
Activity (CCRF-CEM [15]): 3.9%
Activity (CCRF-CEM [16]): 0%
Activity (CCRF-CEM [17]): 90.4%
Activity (CCRF-CEM [18]): 5.1%
Activity (CCRF-CEM [19]): 4.5%
Activity (CCRF-CEM [20]): 0%
inhibition (INH) (CCRF-CEM [21]): 35.2%
inhibition (INH) (CCRF-CEM [22]): 37.8%
inhibition (INH) (CCRF-CEM [23]): 28.4%
inhibition (INH) (CCRF-CEM [24]): 16.1%
Activity (CCRF-CEM [25]): Active
Activity (CCRF-CEM [26]): Active
Activity (CCRF-CEM [27]): Active
Activity (CCRF-CEM [28]): Active
